Experimental data from ChEMBL document CHEMBL1157595, “Synthesis and biological evaluation of botulinum neurotoxin a protease inhibitors” (J Med Chem, 2010).
The source made the active and inactive calls. The rule behind the calls is not given here.

Tests used:
[1] = biological target: T1, Botulinum neurotoxin type A (Clostridium botulinum, UniProt P0DPI0); assay: Inhibition of Clostridium botulinum toxin BoNT/A light chain by FRET assay
Summary of the method: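 Recombinant BoNT/A light chain was assayed by FRET substrate cleavage in 50 mM HEPES–0.05% Tween, pH 7.4. Reactions were stopped with acetic acid (0.5% final), and cleaved substrate fluorescence was read at 485 nm after excitation at 398 nm.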

Lethal factor = biological target: T2, Lethal factor (Bacillus anthracis, UniProt P15917); assay: Inhibition of Bacillus anthracis anthrax lethal factor by FRET assay
T2 sequence (P15917 whole entry): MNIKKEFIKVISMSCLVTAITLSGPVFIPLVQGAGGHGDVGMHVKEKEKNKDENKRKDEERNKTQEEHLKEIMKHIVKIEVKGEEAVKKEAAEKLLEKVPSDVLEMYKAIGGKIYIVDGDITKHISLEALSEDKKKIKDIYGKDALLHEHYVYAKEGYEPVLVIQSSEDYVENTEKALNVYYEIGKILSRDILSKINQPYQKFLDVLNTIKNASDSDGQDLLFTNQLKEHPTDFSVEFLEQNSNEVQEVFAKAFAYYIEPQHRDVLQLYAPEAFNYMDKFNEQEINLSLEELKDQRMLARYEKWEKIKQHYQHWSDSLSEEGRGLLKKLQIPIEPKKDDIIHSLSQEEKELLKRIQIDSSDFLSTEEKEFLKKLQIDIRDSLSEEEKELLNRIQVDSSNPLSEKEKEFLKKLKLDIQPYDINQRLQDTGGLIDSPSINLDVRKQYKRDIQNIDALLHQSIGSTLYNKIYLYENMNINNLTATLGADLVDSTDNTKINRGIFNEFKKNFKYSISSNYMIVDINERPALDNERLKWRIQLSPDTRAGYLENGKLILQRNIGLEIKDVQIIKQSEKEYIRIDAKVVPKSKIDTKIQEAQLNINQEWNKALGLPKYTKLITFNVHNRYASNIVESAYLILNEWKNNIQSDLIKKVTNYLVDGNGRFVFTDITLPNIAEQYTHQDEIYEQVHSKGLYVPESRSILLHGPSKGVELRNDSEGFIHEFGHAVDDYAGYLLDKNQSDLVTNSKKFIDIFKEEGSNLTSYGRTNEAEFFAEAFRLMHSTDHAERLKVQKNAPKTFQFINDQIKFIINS

[2] = biological target: T1, Botulinum neurotoxin type A; assay: Inhibition of Clostridium botulinum toxin BoNT/A light chain by HPLC-based assay
Summary of the method: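 Secondary HPLC-based cleavage assay with recombinant BoNT/A light chain, used to confirm FRET data. Values are the average of two experiments with variation under 10%.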

[3] = biological target: T1, Botulinum neurotoxin type A; assay: Inhibition of Clostridium botulinum toxin BoNT/A light chain
[4] = biological target: Matrix metalloproteinase-9 (Homo sapiens) (UniProt P14780); assay: Inhibition of human MMP9
Sequence of Matrix metalloproteinase-9 (Homo sapiens) (P14780 whole entry): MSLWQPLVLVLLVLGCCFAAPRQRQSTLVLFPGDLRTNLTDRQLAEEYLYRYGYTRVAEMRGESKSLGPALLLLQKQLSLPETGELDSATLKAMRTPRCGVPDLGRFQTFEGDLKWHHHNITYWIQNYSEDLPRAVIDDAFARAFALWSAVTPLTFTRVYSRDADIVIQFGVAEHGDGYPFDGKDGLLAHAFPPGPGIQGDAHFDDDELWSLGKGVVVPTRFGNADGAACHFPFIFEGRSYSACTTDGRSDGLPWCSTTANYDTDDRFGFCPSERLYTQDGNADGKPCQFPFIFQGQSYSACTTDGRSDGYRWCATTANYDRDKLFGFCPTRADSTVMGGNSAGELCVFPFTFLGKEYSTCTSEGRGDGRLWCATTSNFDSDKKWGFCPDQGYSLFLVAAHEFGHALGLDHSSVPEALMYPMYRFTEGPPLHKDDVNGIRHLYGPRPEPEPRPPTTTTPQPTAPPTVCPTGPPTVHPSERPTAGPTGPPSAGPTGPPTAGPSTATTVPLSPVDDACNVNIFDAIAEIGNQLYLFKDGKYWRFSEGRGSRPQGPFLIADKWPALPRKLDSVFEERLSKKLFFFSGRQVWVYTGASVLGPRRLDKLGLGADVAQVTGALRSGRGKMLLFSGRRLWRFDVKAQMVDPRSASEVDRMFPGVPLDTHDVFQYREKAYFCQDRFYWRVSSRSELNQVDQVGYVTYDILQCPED

[5] = biological target: T3, Botulinum neurotoxin type B (Clostridium botulinum) (UniProt P10844); assay: Inhibition of Clostridium botulinum toxin BoNT/B
T3 sequence (whole entry): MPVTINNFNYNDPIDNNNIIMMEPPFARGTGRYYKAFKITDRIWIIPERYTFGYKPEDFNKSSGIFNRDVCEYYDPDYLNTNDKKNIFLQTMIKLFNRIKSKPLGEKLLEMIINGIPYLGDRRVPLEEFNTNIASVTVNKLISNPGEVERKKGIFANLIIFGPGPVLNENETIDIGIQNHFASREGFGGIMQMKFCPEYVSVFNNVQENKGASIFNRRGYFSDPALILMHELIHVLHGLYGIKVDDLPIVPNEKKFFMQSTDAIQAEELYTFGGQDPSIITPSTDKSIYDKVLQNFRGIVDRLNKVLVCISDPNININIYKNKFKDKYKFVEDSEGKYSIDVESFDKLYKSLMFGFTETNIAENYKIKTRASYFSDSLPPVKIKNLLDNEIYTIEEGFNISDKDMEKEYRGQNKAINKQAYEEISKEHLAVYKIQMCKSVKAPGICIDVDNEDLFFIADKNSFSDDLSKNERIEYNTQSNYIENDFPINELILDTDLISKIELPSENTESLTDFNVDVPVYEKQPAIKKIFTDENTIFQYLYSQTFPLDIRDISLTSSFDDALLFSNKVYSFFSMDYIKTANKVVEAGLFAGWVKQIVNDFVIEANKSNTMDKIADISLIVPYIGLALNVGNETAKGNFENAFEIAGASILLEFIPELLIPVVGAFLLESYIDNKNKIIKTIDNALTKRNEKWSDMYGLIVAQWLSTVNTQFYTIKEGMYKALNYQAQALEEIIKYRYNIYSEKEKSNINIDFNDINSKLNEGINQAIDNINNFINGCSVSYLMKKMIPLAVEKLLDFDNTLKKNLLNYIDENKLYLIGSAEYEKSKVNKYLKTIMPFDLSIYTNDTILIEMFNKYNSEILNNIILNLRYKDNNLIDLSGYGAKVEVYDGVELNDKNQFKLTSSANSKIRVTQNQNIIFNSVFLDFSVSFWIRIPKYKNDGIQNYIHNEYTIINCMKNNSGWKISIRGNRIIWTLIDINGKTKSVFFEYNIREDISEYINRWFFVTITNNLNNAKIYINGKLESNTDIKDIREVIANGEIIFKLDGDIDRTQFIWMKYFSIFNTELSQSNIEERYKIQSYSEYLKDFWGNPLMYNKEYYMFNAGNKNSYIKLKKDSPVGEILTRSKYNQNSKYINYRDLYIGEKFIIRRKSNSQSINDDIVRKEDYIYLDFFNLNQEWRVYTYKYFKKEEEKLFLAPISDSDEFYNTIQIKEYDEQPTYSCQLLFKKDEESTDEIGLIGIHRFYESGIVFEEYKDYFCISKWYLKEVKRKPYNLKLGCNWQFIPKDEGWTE

[6] = biological target: T4, Interstitial collagenase (Homo sapiens) (UniProt P03956); assay: Inhibition of human MMP1
T4 sequence (whole entry): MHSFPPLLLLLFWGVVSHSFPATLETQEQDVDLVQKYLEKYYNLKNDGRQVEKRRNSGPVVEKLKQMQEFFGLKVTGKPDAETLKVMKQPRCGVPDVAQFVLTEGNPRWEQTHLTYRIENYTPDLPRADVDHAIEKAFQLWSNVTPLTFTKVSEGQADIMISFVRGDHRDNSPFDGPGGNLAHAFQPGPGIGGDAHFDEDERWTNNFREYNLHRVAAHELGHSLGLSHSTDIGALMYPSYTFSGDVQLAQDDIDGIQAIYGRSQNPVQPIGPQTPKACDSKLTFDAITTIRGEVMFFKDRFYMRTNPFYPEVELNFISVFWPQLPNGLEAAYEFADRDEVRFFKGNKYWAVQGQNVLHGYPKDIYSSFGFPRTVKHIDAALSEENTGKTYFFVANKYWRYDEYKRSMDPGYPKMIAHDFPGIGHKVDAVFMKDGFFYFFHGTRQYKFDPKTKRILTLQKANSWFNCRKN

[7] = biological target: Botulinum neurotoxin type A (Clostridium botulinum) (UniProt P0DPI0); details: 20 uM
Sequence of Botulinum neurotoxin type A (Clostridium botulinum) (P0DPI0 2-448 limits assumed): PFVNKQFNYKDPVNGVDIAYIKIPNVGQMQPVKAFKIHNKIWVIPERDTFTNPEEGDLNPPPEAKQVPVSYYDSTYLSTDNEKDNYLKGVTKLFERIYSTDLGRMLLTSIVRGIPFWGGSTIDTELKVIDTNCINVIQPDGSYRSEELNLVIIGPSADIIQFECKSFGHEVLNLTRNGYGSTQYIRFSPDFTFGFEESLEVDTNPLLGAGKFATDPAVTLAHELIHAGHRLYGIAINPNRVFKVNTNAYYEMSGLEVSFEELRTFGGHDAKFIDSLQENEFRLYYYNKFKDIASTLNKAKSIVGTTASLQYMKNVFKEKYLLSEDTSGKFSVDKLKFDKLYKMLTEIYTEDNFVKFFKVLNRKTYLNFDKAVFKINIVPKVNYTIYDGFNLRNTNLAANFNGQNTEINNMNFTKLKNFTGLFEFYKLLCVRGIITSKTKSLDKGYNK

[8] = Selectivity ratio of IC50 for Bacillus anthracis anthrax lethal factor to IC50 for Clostridium botulinum toxin BoNT/A light chain

T1 sequence (P0DPI0 2-448 limits assumed): as above

SMILES: N#Cc1ccc(Oc2ccc(-c3cc4ccc(C5=NCCN5)cc4[nH]3)cc2)c(Cl)c1
- IC50 [1]: 30 µM
- IC50 (Lethal factor): > 100 µM

SMILES: c1cc(C2=NCCN2)ccc1Oc1ccc(-c2cc3ccc(C4=NCCN4)cc3[nH]2)cc1
- IC50 [1]: 12.5 µM
- IC50 [2]: 9.4 µM
- IC50 (Lethal factor): 43 µM

SMILES: c1cc(-c2cc3ccc(C4=NCCCN4)cc3s2)ccc1C1=NCCCN1
- IC50 [1]: > 100 µM

SMILES: c1cc(-c2cc3ccc(C4=NCCCN4)cc3[nH]2)ccc1C1=NCCCN1
- IC50 [1]: > 100 µM
- IC50 (Lethal factor): > 100 µM

SMILES: NCCCCCCCNCCCCCCCNC(=O)c1cc(CCC(=O)NO)c(CCC(O)(c2ccccc2)c2ccccc2)[nH]1
- IC50 [3]: < 1 µM
- Ki [3]: 0.76 µM

SMILES: c1cc(-c2cc3ccc(C4=NCCN4)cc3[nH]2)ccc1C1=NCCN1
- inhibition [4]: inactive
- IC50 [1]: 20 µM
- inhibition [5]: inactive
- IC50 (Lethal factor): 49 µM
- inhibition [6]: inactive

SMILES: N=C(N)c1ccc(Oc2ccc(-c3cc4ccc(C(=N)N)cc4[nH]3)cc2)cc1
- IC50 [1]: 11 µM
- IC50 [2]: 17 µM
- inhibition [7]: 75%
- IC50 (Lethal factor): 35 µM

SMILES: c1cc(C2=NCCN2)ccc1Oc1ccc(-c2nc3ccc(C4=NCCN4)cc3[nH]2)cc1
- IC50 [1]: 24.5 µM

SMILES: CCOc1ccc(C(Nc2cccnc2)c2cc(Cl)c3cccnc3c2O)cc1 (configuration not stated)
- IC50 [3]: 0.5 µM

SMILES: N#Cc1ccc(Oc2ccc(-c3cc4ccc(C#N)cc4[nH]3)cc2)cc1
- IC50 [1]: > 100 µM

SMILES: c1cc(C2=NCCCN2)ccc1Oc1ccc(-c2cc3ccc(C4=NCCCN4)cc3s2)cc1
- IC50 [1]: 54 µM
- IC50 (Lethal factor): > 100 µM

SMILES: CN(C)CC/N=C(\N)c1ccc(Oc2ccc(-c3cc4ccc(/C(N)=N/CCN(C)C)cc4[nH]3)cc2)cc1
- inhibition [4]: inactive
- IC50 [1]: 2.5 µM
- Ratio IC50 [8]: 10
- inhibition [5]: inactive
- IC50 [2]: 4.4 µM
- IC50 (Lethal factor): 28 µM
- inhibition [6]: inactive

SMILES: c1cc(C2=NCCCN2)ccc1Oc1ccc(-c2cc3ccc(C4=NCCCN4)cc3[nH]2)cc1
- IC50 [1]: 21 µM
- IC50 [2]: 43 µM
- IC50 (Lethal factor): > 100 µM

SMILES: c1cc(-c2cc3ccc(C4=NCCN4)cc3s2)ccc1C1=NCCN1
- IC50 [1]: 43 µM
- IC50 (Lethal factor): > 100 µM

SMILES: OC1CN=C(c2ccc(Oc3ccc(-c4cc5ccc(C6=NCC(O)CN6)cc5[nH]4)cc3)cc2)NC1 (configuration not stated)
- IC50 [1]: 7.3 µM
- Ratio IC50 [8]: 10
- IC50 (Lethal factor): > 100 µM

SMILES: Clc1ccc2cc(-c3ccc(Oc4ccc(C5=NCCN5)cc4)cc3)[nH]c2c1
- IC50 [1]: > 100 µM
- IC50 (Lethal factor): 51 µM

SMILES: N#Cc1ccc(Oc2ccc(-c3cc4ccc(C#N)cc4[nH]3)cc2)c(Cl)c1
- IC50 [1]: > 100 µM

SMILES: Clc1ccc(Oc2ccc(-c3cc4ccc(C5=NCCN5)cc4[nH]3)cc2)c(Cl)c1
- IC50 [1]: > 25 µM
- IC50 [2]: 52 µM
- IC50 (Lethal factor): > 100 µM

SMILES: c1cc(C2=NCCCN2)ccc1Oc1ccc(-c2cc3ccc(C4=NCCCN4)cc3[nH]2)nc1
- IC50 [1]: 67 µM
- IC50 [2]: > 100 µM
- IC50 (Lethal factor): > 100 µM

SMILES: N#Cc1ccc(Oc2ccc(-c3cc4ccc(C(=N)N)cc4[nH]3)cc2)cc1
- IC50 [1]: > 25 µM
- IC50 (Lethal factor): > 100 µM

SMILES: c1cc(C2=NCCN2)ccc1Oc1ccc(-c2cc3ccc(C4=NCCN4)cc3s2)cc1
- IC50 [1]: 7.1 µM
- IC50 [2]: 25 µM
- IC50 (Lethal factor): 18 µM

SMILES: N#Cc1ccc(Oc2ccc(-c3cc4ccc(C#N)cc4[nH]3)nc2)cc1
- IC50 [1]: > 100 µM
- IC50 (Lethal factor): > 100 µM

SMILES: c1cc(C2=NCCN2)ccc1Oc1ccc(-c2cc3ccc(C4=NCCN4)cc3[nH]2)nc1
- IC50 [1]: 69 µM
- IC50 [2]: > 100 µM
- IC50 (Lethal factor): 55 µM

SMILES: c1cc(C2=NCCCN2)ccc1Oc1ccc(-c2nc3ccc(C4=NCCCN4)cc3[nH]2)cc1
- IC50 [1]: 28 µM
- IC50 [2]: 41 µM

SMILES: NC(=O)c1ccc(Oc2ccc(-c3cc4ccc(C(N)=O)cc4[nH]3)cc2)cc1
- IC50 [1]: > 100 µM
- IC50 (Lethal factor): > 100 µM
